Test results: ChEMBL document CHEMBL1158007, “Steroidal glycosides from the bulbs of Allium jesdianum” (J Nat Prod, 1999)
In brackets after ≈: the same amount, converted by molar mass.

Assays:
[1] = test system: NCI-H322M; assay: Growth inhibition of human NCI-H322M cells after 72 hrs by MTT assay; assay type: functional
[2] = test system: COLO 205; assay: Growth inhibition of human COLO205 cells after 72 hrs by MTT assay; assay type: functional; conditions: COLO 205, 72 h
[3] = test system: PC-3; assay: Growth inhibition of human PC-3 cells after 72 hrs by MTT assay; assay type: functional; conditions: PC-3, 72 h
[4] = test system: IGROV-1; assay: Growth inhibition of human IGROV1 cells after 72 hrs by MTT assay; assay type: functional; conditions: IGROV-1, 72 h
[5] = test system: SF-295; assay: Growth inhibition of human SF-295 cells after 72 hrs by MTT assay; assay type: functional; conditions: SF-295, 72 h
[6] = test system: NCI/ADR-RES; assay: Growth inhibition of human NCI/ADR-RES cells after 72 hrs by MTT assay; assay type: functional
[7] = test system: UO-31; assay: Growth inhibition of human UO-31 cells after 72 hrs by MTT assay; assay type: functional; conditions: UO-31, 72 h
[8] = test system: HCC 2998; assay: Growth inhibition of human HCC2998 cells after 72 hrs by MTT assay; assay type: functional; conditions: HCC 2998, 72 h
[9] = test system: HL-60; assay: Cytotoxicity against human HL-60 cells after 72 hrs by MTT assay; assay type: functional, cell-based; conditions: HL-60, 72 h
Summary of the method: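 HL-60 cells grown in RPMI 1640 with 10% FBS, L-glutamine, penicillin and streptomycin, seeded at 3 × 10^4 cells/mL, and preincubated 24 h at 37 °C in 5% CO2. Sample in EtOH-H2O (1:1) added to a final 0.01-10 µg/mL, with vehicle-only controls, for 72 h. MTT added for 4 h, then formazan dissolved in DMSO and read at 550 nm. IC50 taken from the dose-response curve.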

[10] = Growth inhibition of human Hs 578T cells after 72 hrs by MTT assay; assay type: functional
[11] = test system: OVCAR-5; assay: Growth inhibition of human OVCAR5 cells after 72 hrs by MTT assay; assay type: functional; conditions: OVCAR-5, 72 h
[12] = test system: LOX IMVI; assay: Growth inhibition of human LOX IMVI cells after 72 hrs by MTT assay; assay type: functional
[13] = test system: MDA-MB-435; assay: Growth inhibition of human MDA-MB-435 cells after 72 hrs by MTT assay; assay type: functional; conditions: MDA-MB-435, 72 h
[14] = Growth inhibition of human HCT 116 cells after 72 hrs by MTT assay; assay type: functional; conditions: HCT-116, 72 h
[15] = test system: HCT-15; assay: Growth inhibition of human HCT-15 cells after 72 hrs by MTT assay; assay type: functional; conditions: HCT-15, 72 h
[16] = test system: DU-145; assay: Growth inhibition of human DU-145 cells after 72 hrs by MTT assay; assay type: functional; conditions: DU-145, 72 h
[17] = test system: SR; assay: Growth inhibition of human SR cells after 72 hrs by MTT assay; assay type: functional
[18] = test system: T47D; assay: Growth inhibition of human T47D cells after 72 hrs by MTT assay; assay type: functional
[19] = test system: ACHN; assay: Growth inhibition of human ACHN cells after 72 hrs by MTT assay; assay type: functional
[20] = test system: SW-620; assay: Growth inhibition of human SW620 cells after 72 hrs by MTT assay; assay type: functional; conditions: SW-620, 72 h
[21] = test system: SNB-19; assay: Growth inhibition of human SNB-19 cells after 72 hrs by MTT assay; assay type: functional; conditions: SNB-19, 72 h
[22] = test system: Malme-3M; assay: Growth inhibition of human MALME-3M cells after 72 hrs by MTT assay; assay type: functional
[23] = test system: HT-29; assay: Growth inhibition of human HT-29 cells after 72 hrs by MTT assay; assay type: functional; conditions: HT-29, 72 h
[24] = test system: RPMI-8226; assay: Growth inhibition of human RPMI 8226 cells after 72 hrs by MTT assay; assay type: functional; conditions: RPMI-8226, 72 h
[25] = test system: OVCAR-3; assay: Growth inhibition of human OVCAR-3 cells after 72 hrs by MTT assay; assay type: functional; conditions: OVCAR-3, 72 h
[26] = test system: UACC-257; assay: Growth inhibition of human UACC-257 cells after 72 hrs by MTT assay; assay type: functional; conditions: UACC-257, 72 h
[27] = test system: KM12; assay: Growth inhibition of human KM12 cells after 72 hrs by MTT assay; assay type: functional; conditions: KM12, 72 h
[28] = Growth inhibition of human SK MEL28 cells after 72 hrs by MTT assay; assay type: functional; conditions: SK-MEL-28, 72 h
[29] = test system: A498; assay: Growth inhibition of human A498 cells after 72 hrs by MTT assay; assay type: functional; conditions: A498, 72 h
[30] = test system: SNB-75; assay: Growth inhibition of human SNB-75 cells after 72 hrs by MTT assay; assay type: functional; conditions: SNB-75, 72 h
[31] = test system: MDA-N; assay: Growth inhibition of human MDA-N cells after 72 hrs by MTT assay; assay type: functional
[32] = test system: OVCAR-8; assay: Growth inhibition of human OVCAR8 cells after 72 hrs by MTT assay; assay type: functional; conditions: OVCAR-8, 72 h
[33] = read-out: LC50 (the source's name)

With `C[C@@H]1CC[C@@]2(OC1)O[C@H]1C[C@H]3[C@@H]4CC[C@H]5C[C@@H](O[C@@H]6O[C@H](CO)[C@H](O[C@@H]7O[C@H](CO)[C@@H](O)[C@H](O[C@@H]8OC[C@@H](O)[C@H](O)[C@H]8O)[C@H]7O[C@@H]7O[C@H](CO)[C@@H](O)[C@H](O)[C@H]7O)[C@H](O)[C@H]6O)[C@H](O)C[C@]5(C)[C@H]4CC[C@]3(C)[C@H]1[C@@H]2C` the GI50 [1] was 12 µM, the TGI [1] was 26 µM and the CC50 [1, 33] was 55 µM. For the same compound, the GI50 [2] was 1.4 µM, the TGI [2] was 32 µM and the CC50 [2, 33] was under 100 µM. It also gave a GI50 [3] of 3.1 µM, a TGI [3] of 15 µM and a CC50 [3, 33] of 41 µM. For the same compound, the GI50 [4] was 3.7 µM, the TGI [4] was 17 µM and the CC50 [4, 33] was 48 µM. It also gave a GI50 [5] of 12 µM, a TGI [5] of 49 µM and a CC50 [5, 33] of under 100 µM. For the same compound, the GI50 [6] was 2.8 µM, the TGI [6] was 12 µM and the CC50 [6, 33] was 46 µM. For the same compound, the GI50 [7] was 2.4 µM, the TGI [7] was 12 µM and the CC50 [7, 33] was 50 µM. It also gave a GI50 [8] of 12 µM, a TGI [8] of 25 µM and a CC50 [8, 33] of 50 µM. For the same compound, the IC50 [9] was 1.5 µg/mL (≈ 1.43 µM), the GI50 [10] was 17 µM and the TGI [10] was 32 µM. For the same compound, the CC50 [10, 33] was 63 µM, the GI50 [11] was 5 µM and the TGI [11] was 20 µM. It also gave a CC50 [11, 33] of 59 µM, a GI50 [12] of 1.4 µM and a TGI [12] of 7.9 µM. It also gave a GI50 [13] of 11 µM, a TGI [13] of 26 µM and a CC50 [13, 33] of 66 µM. The GI50 [14] was 3.9 µM, the TGI [14] was 18 µM and the CC50 [14, 33] was 81 µM. It also gave a GI50 [15] of 1.4 µM, a TGI [15] of 11 µM and a CC50 [15, 33] of 46 µM. The GI50 [16] was 2.4 µM, the TGI [16] was 14 µM and the CC50 [16, 33] was 54 µM. It also gave a GI50 [17] of 63 µM, a TGI [17] of under 100 µM and a CC50 [17, 33] of under 100 µM. It also gave a GI50 [18] of 5.4 µM, a TGI [18] of 28 µM and a CC50 [18, 33] of under 100 µM. For the same compound, the GI50 [19] was 2.8 µM, the TGI [19] was 12 µM and the CC50 [19, 33] was 38 µM. The GI50 [20] was 1.7 µM, the TGI [20] was 19 µM and the CC50 [20, 33] was 78 µM. The GI50 [21] was 12 µM, the TGI [21] was 27 µM and the CC50 [21, 33] was 60 µM. For the same compound, the GI50 [22] was 19 µM, the TGI [22] was 35 µM and the CC50 [22, 33] was 69 µM. The GI50 [23] was 1.1 µM, the TGI [23] was 3.1 µM and the GI50 [24] was 0.79 µM. It also gave a TGI [24] of 23 µM, a CC50 [24, 33] of 81 µM and a GI50 [25] of 2.6 µM. For the same compound, the TGI [25] was 9.1 µM, the CC50 [25, 33] was 35 µM and the GI50 [26] was 17 µM. For the same compound, the TGI [26] was 36 µM, the CC50 [26, 33] was 71 µM and the GI50 [27] was 8.9 µM. It also gave a TGI [27] of 23 µM, a CC50 [27, 33] of 55 µM and a GI50 [28] of 15 µM. The TGI [28] was 33 µM, the CC50 [28, 33] was 71 µM and the GI50 [29] was 4.9 µM. The TGI [29] was 35 µM, the CC50 [29, 33] was under 100 µM and the GI50 [30] was 14 µM. For the same compound, the TGI [30] was 28 µM, the CC50 [30, 33] was 59 µM and the GI50 [31] was 11 µM. For the same compound, the TGI [31] was 28 µM, the CC50 [31, 33] was 74 µM and the GI50 [32] was 2.5 µM. The TGI [32] was 6.3 µM and the CC50 [32, 33] was 47 µM.
